From PubChem BioAssay
p97 ATPase inh: blocks human p97 ATPase activity; inhibition, % at 8 µM; 220,000 compounds, 0.42% hits; recombinant p97 ATPase, Kinase-Glo ATP luminescence, 3 h; AID 1481; in the data active means inhibition above about 15%;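 further: 0% = DMSO vehicle and 100% = wells lacking enzyme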
Target sequence (P55072 whole entry, looked up): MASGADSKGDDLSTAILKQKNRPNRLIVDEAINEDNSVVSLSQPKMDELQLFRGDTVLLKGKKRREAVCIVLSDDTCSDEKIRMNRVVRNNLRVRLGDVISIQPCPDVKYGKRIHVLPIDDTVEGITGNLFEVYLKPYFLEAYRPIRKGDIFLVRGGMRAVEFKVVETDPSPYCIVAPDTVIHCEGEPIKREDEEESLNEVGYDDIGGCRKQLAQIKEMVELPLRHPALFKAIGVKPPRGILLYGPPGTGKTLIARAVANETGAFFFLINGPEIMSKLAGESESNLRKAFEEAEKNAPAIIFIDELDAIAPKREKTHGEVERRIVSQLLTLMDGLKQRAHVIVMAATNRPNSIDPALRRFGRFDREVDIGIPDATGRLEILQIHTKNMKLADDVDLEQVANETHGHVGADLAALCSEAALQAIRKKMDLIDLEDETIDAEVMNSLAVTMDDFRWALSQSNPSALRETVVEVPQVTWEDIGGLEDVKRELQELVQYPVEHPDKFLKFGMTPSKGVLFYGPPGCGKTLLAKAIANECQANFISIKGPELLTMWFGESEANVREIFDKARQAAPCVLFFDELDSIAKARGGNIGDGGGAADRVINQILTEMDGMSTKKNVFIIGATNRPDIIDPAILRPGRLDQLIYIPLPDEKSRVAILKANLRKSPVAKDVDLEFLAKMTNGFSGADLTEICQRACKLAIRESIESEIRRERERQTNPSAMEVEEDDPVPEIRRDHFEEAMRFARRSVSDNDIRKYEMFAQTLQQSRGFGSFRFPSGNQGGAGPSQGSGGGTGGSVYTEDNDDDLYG
CHOP inh: CHOP inhibition in unfolded protein response; CHO-K1 CHOP-promoter luciferase, tunicamycin-induced, 15-18 h; inhibition, % at 10 µM; 220,000 compounds, 3.8% hits;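 active means compounds that reduced the stress-induced luciferase reporter signal by more than about 70% of percent inhibition, limit read from the data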;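 further: 0% = tunicamycin plus vehicle and 100% = wells without tunicamycin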
PfM18AAP inh: blocks P. falciparum M18 aspartyl aminopeptidase. AID 1822. recombinant PfM18AAP, H-Glu-NHMec fluorogenic cleavage. inhibition, % at 7.35 µM. 290,000 compounds, 1.2% hits;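 active means inhibition above the campaign mean inhibition over all tested compounds plus 3 SD, cut at about 28% in these data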;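 further: 0% = plate median of test compound wells and 100% = 2 mM ZnCl2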
XBP1 UPR activ: activators of adaptive arm of unfolded protein response (XBP1). AID 463104. CHO-XBP1 luciferase reporter, IRE1-XBP1 UPR activation, luminescence; percent of tunicamycin response, DMSO as zero. 330,000 compounds, 0.33% hits. activation, % at 20 µM;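 active means versus positive control, 20 µM dose yields 30% or more activation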;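 further: 100% = tunicamycin at 10 µg/mL and 0% = DMSO only wells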
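Material: CHO cell line with stable XBP1 luciferase reporter; schedule: 16-18 h cell attachment at 37 °C, then 6 h compound exposure; signal: glow luminescence from Steady-Glo reagent; medium: serum-containing F12 medium, 10% FBS; benchmarks: tunicamycin 10 µg/mL and vehicle-only wells; read-out: percent activation relative to tunicamycin reference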
UPR CHOP act: apoptotic UPR (CHOP) activation. CHO-CHOP luciferase reporter, luminescence; percent of tunicamycin response over DMSO baseline. 330,000 compounds, 0.34% hits. activation, % at 10 µM;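 active means at 10 µM dose, activation of 40% or more, normalized to positive control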;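 further: 100% = tunicamycin at 10 µg/mL and 0% = DMSO alone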
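assay system = CHO CHOP reporter cells | amount = 500 CHO-CHOP cells per well | buffer or medium = F12 with 10% FBS | incubation = 16-18 h cell attachment, then 6 h compound exposure, 37 °C | detection = luminescence read with Steady-Glo | read-out = percent activation relative to tunicamycin control | controls = tunicamycin high control, DMSO low control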
HCV NS3 hel inh: blocks Hepatitis C virus NS3 helicase unwinding | NS3 helicase DNA unwinding, Cy5 molecular beacon fluorescence | inhibition, % at 10.9 µM | 290,000 compounds, 0.56% hits | AID 1800;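 active means inhibition above the mean of all tested compounds plus 3 SD, set per campaign, cut at about 35% in these data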;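 further: 0% = DMSO wells and 100% = thioflavine S control wells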
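Assay system – hepatitis C virus NS3 helicase domain fragment enzyme · Buffer or medium – MOPS pH 6.5, MgCl2, DTT, Tween20, BSA · Reagent – Cy5/quencher beacon DNA duplex and ATP to start · Compound – single 10.9 µM dose · Timing – 1 h at 25 °C · Technique – Cy5 beacon fluorescence read at start and 1 h · Measure – % inhibition of unwinding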
CHOP confirm: confirmation of CHOP induction inhibitors | shares compounds with CHOP inh | CHO-CHOP promoter luciferase reporter, tunicamycin-induced, luminescence | inhibition, % at 10 µM | 2,100 compounds, 45% hits | AID 504437;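 active means mean of three repeat readings of reporter signal inhibition above a set limit, cut at about 70% in these data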;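 further: 0% = tunicamycin plus vehicle and 100% = wells lacking tunicamycin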
Starred values were filed as active, the others as inactive; · = no result given. Shown are actives, neighbours in structure and some others; about 4.5% of the full set was active somewhere.

SMILES | p97 ATPase inh | CHOP inh | PfM18AAP inh | XBP1 UPR activ | UPR CHOP act | HCV NS3 hel inh | CHOP confirm
Cc1[nH]c2ccccc2c1NC(=O)CN1CCN(c2cccc(C(F)(F)F)c2)CC1 | 4 | 61 | 9 | 4 | -2 | 14 | ·
COc1ccc(NC2=Nc3ccccc3N3C2=Nc2c(c(C)nn2-c2ccc(C)cc2)C3c2cccnc2)cc1 (centres undefined) | 5 | 26 | 1 | 2 | 3 | 2 | ·
CCn1cc(C(=O)N2CCN(c3ccc(C(C)=O)cc3)CC2)c2cc(OC)c(OC)cc2c1=O | -1 | -5 | -8 | 2 | 0 | 0 | ·
O=C(NCCc1ccc(Cl)cc1)Nc1cccc(Cl)c1 | -7 | 100* | -15 | 1 | 3 | -4 | 13
Clc1nssc1=Nc1ccc(Br)cc1 | 6 | 106* | 20 | · | · | -2 | 131*
COc1cc(C(=O)ON=C2C(C)=CC(=O)C=C2C)cc(OC)c1OC | 7 | 110* | 9 | -3 | 25 | -3 | -112
S=C(NCCc1ccc(Cl)cc1)Nc1ccc(Cl)cc1Cl | 4 | 105* | -4 | -2 | 0 | 10 | 95*
CCOC(=O)C1CCN(C(=O)Nc2c(-c3ccccc3)noc2C)CC1 | 8 | -5 | 0 | -3 | -1 | 2 | ·
Nc1cc(-c2ccc(Cl)cc2)nn1S(=O)(=O)c1ccc(Cl)cc1 | -2 | 108* | -4 | -1 | 1 | 2 | 7
Cc1csc(NC(=O)Cc2coc3cc(C)c(C(C)C)cc23)n1 | -3 | 99* | 15 | -3 | -1 | -11 | 42
CC1CCN(C(=O)C(C)OC(=O)CSc2ccc([N+](=O)[O-])cc2)CC1 (centres undefined) | · | · | · | -1 | -1 | · | ·
Cc1cc(C)nc(-n2cc(C(=O)c3cc(F)ccc3O)cn2)n1 | 6 | 97* | 3 | 0 | 0 | -6 | 27
Cc1ccc(N2CC(=O)Nc3c(oc4nc(-c5ccccc5)cc(C)c34)C2=O)cc1 | 1 | 97* | -2 | 2 | 3 | -7 | -69
Cc1cc(C(=O)C(C)OC(=O)c2ccc(NC(=O)CC#N)cc2)c(C)n1-c1ccc(OC(F)F)cc1 (centres undefined) | · | · | · | -2 | -1 | · | ·
Cc1c(OCc2ccccc2)c(=O)ccn1Cc1ccc(Cl)cc1 | 0 | 105* | -10 | 4 | -1 | -14 | 28
CCOc1ccc(N(CC(=O)NC2CCCCC2)C(=O)CCC(=O)Nc2nccs2)cc1 | · | · | 5 | -5 | 0 | -1 | ·
O=C(Nc1ccc(S(=O)(=O)NC2=NCCCCC2)cc1)c1cc(F)c(F)cc1Cl | · | · | · | 0 | -1 | · | ·
Cc1nn(Cc2c(Cl)cccc2Cl)c(C)c1NC(=O)c1cc(C(C)C)on1 | 8 | · | -1 | -3 | 0 | -8 | 96*
COc1ccc(OC)c(Nc2nc3ccc(C)cc3n3cnnc23)c1 | · | · | 9 | 16 | 3 | 8 | ·
Cc1ccccc1-c1nc(CS(=O)(=O)CC(=O)NCCCN2CCN(C)CC2)c(C)o1 | · | · | 1 | -6 | -1 | 4 | ·
COc1ccccc1NC(=O)C(C)Sc1nc(-c2ccccc2)cn1N (centres undefined) | · | · | · | -3 | -1 | · | ·
O=C(NC1=C(Nc2ccc(Cl)cc2)C(=O)c2ccccc2C1=O)c1ccccc1 | 3 | -53 | -13 | -2 | 5 | 8 | ·
COc1ccc(C(=O)NCCCN=C2NS(=O)(=O)c3ccccc32)cc1 | · | · | -4 | 0 | -1 | 0 | ·
Nc1cccc2c1C(=O)N(C(=O)/C=C/c1cccc(F)c1)C2=O | 2 | 103* | -7 | 3 | 14 | -7 | 127*
CCOc1ccc(C(C)=O)cc1CSC(=N)N | 4 | 2 | 1 | -3 | 0 | -6 | ·
SMILES | p97 ATPase inh | CHOP inh | PfM18AAP inh | XBP1 UPR activ | UPR CHOP act | HCV NS3 hel inh | CHOP confirm
O=C(Nc1ccccc1)c1ccccc1NS(=O)(=O)c1ccc(Cl)s1 | -5 | 24 | -3 | 1 | 0 | -1 | ·
Cc1cccc(N=Nc2c(N)n[nH]c2-c2ccc(Cl)cc2)c1 | 5 | 109* | 7 | 2 | 0 | -17 | 108*
Cn1c(=O)[nH]c(=O)c2[nH]c(N(Cc3ccccc3)Cc3ccccc3)nc21 | 7 | 111* | 16 | -2 | 4 | -2 | 114*
Cc1c(Cl)cccc1NC(=O)NN1CCN(C)CC1 | · | · | 0 | -2 | -1 | 6 | ·
CCN(CC)CCCn1c2c(c(SCC(=O)Nc3nc(C)cs3)nc1=O)CCC2 | · | · | · | 3 | 2 | · | ·
N#Cc1ccc2nc3c(nc2c1)CCCC3 | · | · | 2 | -1 | -1 | -4 | ·
CCOC(=O)c1c(-c2ccc(C)cc2)csc1NC1=NS(=O)(=O)c2ccccc21 | 4 | 101* | 2 | 9 | 0 | 1 | -20
O=[N+]([O-])c1cc(-n2cnnn2)ccc1N1CCC(Cc2ccccc2)CC1 | -9 | 104* | 8 | 1 | 0 | -6 | 39
CC(Sc1nncs1)C(=O)Nc1ccc(S(=O)(=O)Nc2ncccn2)cc1 (centres undefined) | · | · | · | 1 | -1 | · | ·
CCn1c(=O)c(C(=O)Nc2ncccc2O)c(O)c2ccccc21 | · | · | 1 | -4 | 3 | 14 | ·
O=C(CSc1nc2ccccc2[nH]1)N1CCCCC1 | 2 | -28 | -3 | 0 | 5 | 6 | ·
Cc1nc(NC(=O)CN2CCN(c3cccc(Cl)c3)CC2)sc1C(=O)N(C)C | · | · | 2 | -2 | 3 | -1 | ·
Cc1ccccc1OCc1nc(-c2ccccc2)no1 | 4 | 100* | 2 | 3 | 6 | 17 | 0
Cc1ccc(OCc2nc(-c3ccc(Cl)cc3)n[nH]2)cc1 | 0 | 100* | 4 | 2 | 3 | -11 | 34
CCOc1ccc(/C=N/N(C)c2ccccc2)cc1OC | -7 | 100* | 10 | 3 | 2 | 0 | 3
COc1ccc(N/N=C(\C=N\O)C(=O)c2ccc(OC)cc2)cc1 | -3 | · | -5 | 24 | -1 | 5 | 73*
Cc1ccc(C(=O)C(C)OC(=O)Cn2cnc3c2c(=O)n(C)c(=O)n3C)cc1 (centres undefined) | · | · | · | -1 | 1 | · | ·
Cc1ccc(NCC(=O)N/N=C/c2cccc(Oc3ccccc3)c2)cc1 | 9 | 101* | 6 | -3 | 2 | -2 | 85*
Cc1sc2ncnc(N3CCCCC3C)c2c1C (centres undefined) | -3 | 99* | -8 | 0 | 2 | 11 | 70*
Cc1cc(NC(=O)c2c(F)cccc2F)n(-c2nc3ccccc3[nH]2)n1 | -1 | 100* | 3 | 5 | 5 | 1 | -6
